Screens: PubChem, several laboratories
APJ ag = agonists of human APJ apelin receptor. P35414. CHO-K1 APJ PathHunter beta-arrestin, luminescence; 0% DMSO wells, 100% apelin. activation, % at 20 µM. 330,000 compounds, 0.11% hits;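 active = activation more than six SD over the plate average, tested at 20 µM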;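 also: 0% = DMSO alone and 100% = apelin-13 at 10 nM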
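Incubation: overnight seeding, 90 min compound at 25 °C, 1 h detection; test system: PathHunter CHO-K1 APJ (AGTRL-1) beta-arrestin reporter cells; amount: 1000 cells/well; doses: one dose, 20 µM compound, 1% DMSO; measured by: beta-gal luminescence; measure: agonist-driven arrestin binding to APJ; benchmarks: negative DMSO alone, positive Apelin-13 at 10 nM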
m5-HT2A agonist = agonists of mouse serotonin 5-HT2A receptor (HTR2A) | P35363 | CHO-K1 mHTR2A beta-arrestin complementation, luminescence; percent of 30 µM serotonin response | activation, % at 7.6 µM | 360,000 compounds, 0.66% hits;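 active = activation above a run cutoff, the mean activation of all tested compounds plus 3 SD, cut at about 14% in these data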;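 also: 0% = plate median of compound wells and 100% = 30 µM serotonin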
APJ antag = APJ receptor antagonism | P35414 | CHO-K1 APJ beta-arrestin complementation, luminescence | inhibition, % at 20 µM | 330,000 compounds, 0.32% hits | AID 2521;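 active = inhibition above about 40% at 20 µM, limit read from the data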;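 also: cells challenged with 10 nM apelin-13 agonist together with compound; plate controls were apelin-13 plus DMSO wells for no effect and DMSO wells lacking apelin-13 for full effect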
CCR6 antagonist = blocks CCL20-driven beta-arrestin recruitment at human CCR6 | 340,000 compounds, 0.49% hits | CHO-K1 CCR6 PathHunter beta-arrestin, luminescence, CCL20-stimulated | inhibition, % at 20 µM;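 active = compounds whose inhibition of the agonist-driven luminescence signal at 20 µM reaches about 50%, limit read from the data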;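 also: cells stimulated with CCL20 at 14 nM final; plate controls were DMSO with CCL20 for no effect and DMSO without agonist for full effect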
Target sequence (P51684 whole entry, looked up): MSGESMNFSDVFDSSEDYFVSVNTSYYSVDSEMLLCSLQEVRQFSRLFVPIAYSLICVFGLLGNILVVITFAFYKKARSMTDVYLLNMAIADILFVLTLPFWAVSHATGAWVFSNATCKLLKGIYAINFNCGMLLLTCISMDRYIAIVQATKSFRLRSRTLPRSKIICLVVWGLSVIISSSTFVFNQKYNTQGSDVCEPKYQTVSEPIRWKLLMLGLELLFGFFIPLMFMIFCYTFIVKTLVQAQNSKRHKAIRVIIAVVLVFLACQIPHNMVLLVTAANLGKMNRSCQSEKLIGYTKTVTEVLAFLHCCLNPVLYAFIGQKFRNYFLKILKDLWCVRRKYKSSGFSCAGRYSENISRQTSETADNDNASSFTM
EBI2 block = EBI2 (human) antagonism. P32249. EBI2 beta-arrestin recruitment, luminescence, 7a,25-OHC stimulated. inhibition, % at 5 µM. 360,000 compounds, 0.81% hits. AID 651636; in the data active = inhibition above about 38%;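 also: enzyme fragment complementation signal reports receptor beta-arrestin coupling in cells; 0% = agonist plus DMSO wells and 100% = wells without agonist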
CXCR6 inh = inhibitors of human CXCR6 receptor. O00574. CHO-K1 PathHunter CXCR6 beta-arrestin, luminescence. inhibition, % at 20 µM. 360,000 compounds, 0.36% hits. AID 602244; in the data active = inhibition above about 34%, passing the limit was not always enough;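 also: antagonist mode with CXCL16 agonist at 10 nM final; 0% = 10 nM CXCL16 with DMSO and 100% = unstimulated wells without agonist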
Target sequence (O00574 whole entry, looked up): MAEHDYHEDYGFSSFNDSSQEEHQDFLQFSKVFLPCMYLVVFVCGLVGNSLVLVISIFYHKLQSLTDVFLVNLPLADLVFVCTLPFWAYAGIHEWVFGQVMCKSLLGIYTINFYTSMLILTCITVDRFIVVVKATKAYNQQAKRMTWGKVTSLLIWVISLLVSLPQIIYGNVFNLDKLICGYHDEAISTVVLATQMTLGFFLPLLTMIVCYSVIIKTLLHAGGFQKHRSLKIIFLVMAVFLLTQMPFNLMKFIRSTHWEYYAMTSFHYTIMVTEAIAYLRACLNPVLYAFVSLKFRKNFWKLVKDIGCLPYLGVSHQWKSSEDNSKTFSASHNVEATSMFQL
APJ antag confirm = confirmation of human APJ apelin receptor antagonists. shares compounds with APJ antag. APJ beta-arrestin recruitment, luminescence, antagonist mode. inhibition, % at 20 µM. 950 compounds, 66% hits. AID 2766; in the data active = inhibition above about 50%
An asterisk follows results filed as active; x = no result given. Shown are actives, neighbours in structure and some others; about 2.1% of the full set was active somewhere.

SMILES | APJ ag | m5-HT2A agonist | APJ antag | CCR6 antagonist | EBI2 block | CXCR6 inh | APJ antag confirm
COc1ccc(N=C2C(=O)Nc3ccc(C)c(Br)c32)cc1 | -18.6 | -3.9 | 89.4* | 105.4* | 32.4 | 82.2* | 158.6*
C=CCN(CC=C)Cc1c(O)ccc2c1oc(=O)c1ccccc12 | -10.7 | -9.2 | 46.7* | 12.9 | 11.2 | 36.6 | 78.0*
CN(C)C(=O)CCc1ccc2c3c([nH]c2c1)[C@]1(CCc2ccccc2)[C@@H](C(=O)N2CCCCC2)C[C@H](CC(=O)NCc2ccco2)C(=O)N1CC3 | x | -1.0 | x | 33.6 | 2.8 | -1.3 | x
O=C(COc1ccc(F)cc1Br)N1CCN(S(=O)(=O)/C=C/c2ccccc2)CC1 | -5.3 | -6.8 | -0.2 | 0.2 | 38.2 | -11.3 | x
Cc1cccc(Nc2nc(-c3ccncc3)cs2)c1 | -1.3 | -5.9 | -14.1 | -24.8 | 33.5 | -6.4 | x
Oc1ccc(N=Nc2ccc3c(c2)OCCO3)c2cccnc12 | -9.9 | 0.2 | 52.2* | 50.9* | 9.8 | 35.8 | 71.4*
O=[N+]([O-])c1ccc(Cl)c(CN2CCN(c3ncccn3)CC2)c1 | -1.5 | 5.5 | 15.0 | 7.5 | -0.9 | -1.2 | x
O=C1NC(N2CCOCC2)=N/C1=C/c1ccc2c(c1)OCO2 | 1.8 | -2.5 | -8.7 | 4.5 | 4.3 | 8.6 | x
Cc1ccc(C(=O)CNc2ccccc2)cc1 | -15.2 | -1.2 | 44.2* | 83.0* | 7.3 | 47.2* | 110.3*
CCOC(=O)N1CCN(C(=O)C(=O)NN)CC1 | -1.6 | 7.8 | 3.2 | 8.0 | -7.1 | -0.3 | x
Cc1n[nH]c(C)c1S(=O)(=O)N1CCC(C(=O)N2CCn3c2nc2ccccc23)CC1 | -12.3 | -1.0 | 66.1* | 72.7* | 33.6 | 52.0* | 100.1*
COc1ccc(N2CCN(c3oc(COc4ccccc4Cl)nc3C#N)CC2)cc1 | -1.7 | -0.4 | -12.7 | 1.4 | 21.3 | -5.4 | x
O=[N+]([O-])c1ccc(NNC(=S)Nc2ccccc2)cc1 | -11.0 | -3.0 | 43.3* | 67.3* | 7.7 | 38.0 | 98.7*
Cc1ccc(C(=O)COC(=O)c2cnccn2)cc1[N+](=O)[O-] | -6.2 | -2.9 | 45.6* | 28.1 | 5.7 | 7.9 | 65.1*
C/C(CCc1ccccc1)=N\NC(=S)NCCc1ccccc1 | -3.4 | -1.2 | 5.9 | 39.5 | 28.8 | 26.1 | x
CCOc1cc(/C=C2/SC(=S)N(Cc3ccccc3)C2=O)ccc1O | -8.0 | -7.9 | 45.9* | 54.0* | 23.7 | 42.9* | 87.5*
CCOc1ccc(N=Nc2c(=O)[nH]n3c(=O)cc(C)[nH]c23)cc1 | -6.6 | -4.8 | 46.6* | 48.4 | 6.9 | 15.9 | 48.9
O=C(CNC(=O)c1ccccc1)N/N=C/c1ccc([N+](=O)[O-])s1 | -2.1 | 4.3 | -32.8 | -13.6 | -6.1 | -4.0 | x
Oc1ccc(Cl)cc1C1=NNC(c2cccs2)C1 (centres undefined) | -0.8 | -2.5 | 10.3 | 23.4 | -0.1 | 11.6 | x
CC(=O)C1=C(c2ccccc2)N(C(C)=O)n2c(C)nnc2S1 | -17.6 | -1.8 | 105.1* | 99.6* | 34.7 | 31.0 | 152.1*
O=S(=O)(c1ccc(NC(=S)N2CCN(c3ccc(O)cc3)CC2)cc1)N1CCOCC1 | 2.2 | -6.3 | -33.1 | 18.0 | 10.7 | -8.3 | x
CCN(CC)C(=S)SSC(=S)N(CC)CC | -14.8 | 1.0 | 71.0* | 59.6* | 12.3 | 50.6* | 107.7*
Cc1ccc(-n2cnc(N)c2C(=O)c2cccc([N+](=O)[O-])c2)cc1 | -2.1 | -2.0 | 5.1 | 9.1 | 22.1 | 1.6 | x
COc1ccc(Nc2c(-c3cc4ccccc4o3)nc3nc(C)cc(C)n23)cc1 | x | -1.0 | x | x | 2.6 | -3.1 | x
CCOC(=O)/C=C/S(=O)(=O)c1ccc(NC(C)=O)cc1 | 0.2 | -3.7 | 44.1* | 48.4 | -7.1 | 34.0 | 83.2*
SMILES | APJ ag | m5-HT2A agonist | APJ antag | CCR6 antagonist | EBI2 block | CXCR6 inh | APJ antag confirm
CN(C(=O)c1ccc2c(c1)OCO2)C1CCS(=O)(=O)C1 (centres undefined) | 0.0 | 5.0 | 16.2 | 2.8 | 1.4 | -2.6 | x
O=C(Nc1c(C(=O)N2CCCCC2)cnn1-c1ccccc1)c1ccccc1F | 0.5 | 13.9 | 61.8* | -4.7 | -6.7 | 5.9 | -16.6
Nc1nc2c(c(=O)[nH]1)C(c1ccccc1)C1=C(N2)c2ccccc2C1=O (centres undefined) | -6.7 | -6.0 | 45.4* | 32.8 | 8.6 | 19.2 | 39.1
CC1(C(=O)NS(=O)(=O)c2cccc(Cl)c2)CCN1C(=O)CC1CCCC1 (centres undefined) | x | 2.3 | x | x | 0.9 | -3.2 | x
CCc1ccc(C(=O)NNc2ccc(Cl)cc2)cc1 | -10.8 | -2.2 | 50.8* | 18.6 | 36.3 | 6.7 | 59.9*
COc1ccc2c(c1)C(=O)[C@H](O)[C@@H](c1ccc(OC)c(Br)c1)O2 | -21.0 | x | 58.0* | 61.5* | x | x | 102.8*
O=C(O)c1ccc2nc(-c3ccco3)c(-c3ccco3)nc2c1 | 0.3 | -2.7 | -41.7 | 2.5 | -15.1 | 6.7 | x
COc1cccc(/C=C/c2ccc3cccc(O)c3n2)c1 | -10.6 | -6.9 | 45.3* | 62.3* | 35.5 | 34.8 | 88.3*
CC(=O)Oc1ccc(/C=C2/SC(=S)N(Cc3ccccc3)C2=O)cc1 | -6.6 | 2.5 | 46.8* | 50.2* | 13.8 | 27.9 | 71.7*
Cc1ccc(Nc2cc(C)nn2-c2nc(C)cc(=O)[nH]2)cc1 | -16.3 | -12.1 | 86.6* | 82.4* | 90.0* | 64.2* | 108.3*
CC(=O)Nc1ccc(Nc2ncnc3ccccc23)cc1 | -2.5 | x | 42.7* | x | x | x | 9.5
CC(NC(=O)COc1ccc(/C=N/NC(=O)CO)cc1)c1ccccc1 (centres undefined) | -3.0 | 8.4 | 17.6 | 2.9 | -6.5 | -11.4 | x
CCOC(=O)C1=C2NC(=O)c3ccccc3N2C(=O)C1 | -1.8 | 0.9 | 53.4* | 69.4* | 9.6 | 15.6 | 134.2*
CC(C)CNc1nnnc2c1sc1nc(N3CCOCC3)c3c(c12)CC(C)(C)SC3 | -2.1 | -8.1 | 9.6 | 4.7 | 26.3 | 12.3 | x
CCOc1ccc(NC(=O)C2CCC(CNc3c(N4CCCCC4)c(=O)c3=O)CC2)cc1 (centres undefined) | -2.3 | -1.4 | 47.4* | -0.9 | -3.5 | 6.0 | 19.1
CC(/C=N/n1c(C2CCCCC2)n[nH]c1=S)=C\c1ccccc1 | -5.3 | -0.3 | 46.7* | 33.3 | 1.7 | 11.9 | 78.4*
Cc1[nH]n(C(N)=S)c(=O)c1N=Nc1ccc([N+](=O)[O-])cc1Cl | -6.4 | 2.3 | 51.5* | 60.3* | 17.2 | 41.7* | 80.4*
CC(=O)N1CCN(C(c2ccccc2)c2ccccc2)CC1 | -2.3 | -1.8 | 13.3 | 5.1 | 4.2 | -2.1 | x
COc1cc(/C=C2\SC(c3ccc(C)cc3)=NC2=O)cc(OC)c1O | -11.2 | -2.0 | 56.2* | 64.7* | 11.1 | 37.6 | 77.4*
CCCCCCCCCCCCCCCC[N+](C)(C)CCN(Cc1ccc(OC)cc1)c1ncccn1 | -13.8 | 12.2 | 50.6* | 65.5* | -4.8 | 4.6 | 41.8
